Data: ChEMBL document CHEMBL1135746, “Structure-activity relationships of the antimalarial agent artemisinin. 7. Direct modification of (+)-artemisinin and in vivo antimalarial screening of new, potential preclinical antimalarial candidates” (J Med Chem, 2002)
Converted amounts (≈) assume the structure as drawn. “And” between values parts separate entries of the source, which are not always exact repeats. Equal values may be shown once. The source made the active and inactive calls. The rule behind the calls is not given here.

What was measured:
Plasmodium berghei [1] = assay: Antimalarial activity against Plasmodium berghei infected mice (Mus musculus) at 32 mg/kg/day subcutaneous dose; format: functional
Outline: (§1)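 CD-1 mice (16-18 g), quarantined 2 weeks, then infected with P. berghei (Thompson test). Treatment was given on days 3-5 postinfection. Subcutaneous dosing was a single injection; oral dosing was by gavage of a peanut-oil suspension. Groups of 5 mice were used. Survival was scored out of 5 and parasitemia was followed up to 60 days postinfection.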

Plasmodium falciparum [2] = assay: Inhibitory activity against Plasmodium falciparum W2; format: functional, organism-based
Outline: (§2)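 Parasitized human red blood cells were used in short-term microtitre cultures. Compounds were dissolved in DMSO and diluted 400-fold in culture medium with plasma, giving a starting concentration of at least 12 500 ng/mL. Activity was measured as inhibition of parasite uptake of a radiolabelled nucleic acid precursor.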

Plasmodium yoelii [3] = assay: Effective subcutaneous dose ED90 against Plasmodium yoelii sspNS; format: functional
Plasmodium falciparum [4] = assay: Inhibitory activity against Plasmodium falciparum D6; format: functional, organism-based; outline: as §2
Plasmodium berghei [5] = assay: Antimalarial activity in Plasmodium berghei infected mice (Mus musculus) at 128 mg/kg/day peroral dose; format: functional; conditions: route oral; outline: as §1
Plasmodium berghei [6] = assay: Antimalarial activity in Plasmodium berghei infected mice (Mus musculus) at 32 mg/kg/day subcutaneous dose; format: functional; outline: as §1
Plasmodium berghei [7] = assay: Antimalarial activity in Plasmodium berghei infected mice (Mus musculus) after 128 mg/kg/day subcutaneous dose; format: functional; outline: as §1
Plasmodium berghei [8] = assay: Antimalarial activity in Plasmodium berghei infected mice (Mus musculus) at 32 mg/kg/day peroral dose; format: functional; conditions: route oral; outline: as §1
Plasmodium berghei [9] = assay: Antimalarial activity in Plasmodium berghei infected mice (Mus musculus) at 8 mg/kg/day peroral dose; format: functional; conditions: route oral; outline: as §1
Plasmodium berghei [10] = assay: Antimalarial activity in Plasmodium berghei infected mice (Mus musculus) at 8 mg/kg/day subcutaneous dose; format: functional; outline: as §1
Plasmodium berghei [11] = assay: Effective dose […] against Plasmodium berghei N in a mice (Mus musculus) malaria model after oral dose; format: functional
Plasmodium berghei [12] = assay: (§3) Effective dose ED90 against Plasmodium berghei N in mice (Mus musculus) malaria model after subcutaneous administration; format: functional
Plasmodium berghei [13] = assay: Effective dose ED50 against Plasmodium berghei N in mice (Mus musculus) malaria model after subcutaneous administration; format: functional
Plasmodium berghei [14] = assay: (§4) Effective dose ED90 against Plasmodium berghei N in mice (Mus musculus) malaria model after oral administration; format: functional
Outline: (§5)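 Peters' 4-day test: two batches of five male random-bred Swiss albino mice (18-22 g) were inoculated i.v. with 2 × 10⁶ P. berghei N-parasitized RBC. Drug was given once daily for four consecutive days. Compounds were dissolved in DMSO, then diluted in water for subcutaneous or oral dosing. Parasitemia was read the day after the last treatment.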

Plasmodium yoelii [15] = assay: Effective subcutaneous dose ED50 against Plasmodium yoelii sspNS; format: functional; conditions: sc
Plasmodium falciparum [16] = assay: Inhibitory activity against Plasmodium falciparum K1; format: functional, organism-based
Plasmodium berghei [17] = assay: (§6) Effective dose ED90 against Plasmodium berghei N in mice (Mus musculus) malaria model after peroral administration; format: functional; conditions: po
Plasmodium yoelii [18] = assay: Effective dose ED90 against Plasmodium yoelii sspNS on subcutaneous dose; format: functional; conditions: sc
Plasmodium falciparum [19] = assay: Inhibitory activity against Plasmodium falciparum NF54; format: functional, organism-based
Plasmodium berghei [20] = assay: Effective dose ED50 against Plasmodium berghei N in mice (Mus musculus) malaria model after peroral administration; format: functional
Plasmodium berghei [21] = assay: as §4; format: functional; remark: listed apart in the source
Plasmodium yoelii [22] = assay: Effective subcutaneous dose ED90 against Plasmodium yoelii NS; format: functional
Plasmodium yoelii [23] = assay: Effective dose after oral administration against Plasmodium yoelii sspNS for 50%inhibition in presence of DMSO; format: functional
Plasmodium yoelii [24] = assay: Effective subcutaneous dose ED50 in SSV against Plasmodium yoelii sspNS; format: functional; conditions: sc
Plasmodium yoelii [25] = assay: Effective dose after oral administration against Plasmodium yoelii sspNS for 90%inhibition in presence of DMSO; format: functional
Plasmodium yoelii [26] = assay: Effective subcutaneous dose ED90 in SSV against Plasmodium yoelii sspNS; format: functional; conditions: sc
Plasmodium berghei [27] = assay: Effective dose ED90 against Plasmodium berghei N in mice (Mus musculus) malaria model after subcutaneous dose; conditions: sc
Plasmodium berghei [28] = assay: as §3; format: functional; conditions: sc; outline: as §5
Plasmodium berghei [29] = assay: Effective dose against Plasmodium berghei N in mice (Mus musculus) malaria model after subcutaneous administration; format: functional; conditions: sc; outline: as §5
Plasmodium berghei [30] = assay: Effective dose Plasmodium berghei N in mice (Mus musculus) malaria model after subcutaneous administration; format: functional; conditions: sc; outline: as §5
Plasmodium berghei [31] = assay: Effective dose ED50 against Plasmodium berghei N and Plasmodium species infected mice (Mus musculus) after peroral dose; format: functional; conditions: po; outline: as §5
Plasmodium berghei [32] = assay: as §6; format: functional; conditions: po; outline: as §5; remark: listed apart in the source
Plasmodium yoelii [33] = assay: Effective oral dose ED50 in DMSO against Plasmodium yoelii sspNS; format: functional
Plasmodium yoelii [34] = assay: Effective oral dose ED90 in DMSO against Plasmodium yoelii sspNS; format: functional
Plasmodium yoelii [35] = assay: Effective dose ED50 against Plasmodium yoelii sspNS in presence of SSV; format: functional
Plasmodium yoelii [36] = assay: Effective oral dose ED90 in SSV against Plasmodium yoelii sspNS; format: functional
Plasmodium yoelii [37] = assay: Percent suppression of Plasmodium […] NS infection in mice (Mus musculus) malaria model after 10 mg/kg peroral dose; format: functional; conditions: route oral
Plasmodium berghei [38] = assay: Percent suppression of Plasmodium berghei N infection in mice (Mus musculus) malaria model after peroral dose; format: functional
Plasmodium yoelii [39] = assay: Effective dose against Plasmodium yoelii NS after 10 mg/kg peroral dose in mice (Mus musculus) malaria model; Not active; format: functional, organism-based; set-up: dose 10 mg/kg
Plasmodium berghei [40] = assay: Effective dose against Plasmodium berghei N in mice (Mus musculus) malaria model after peroral administration; format: functional; conditions: po
[41] = Plasmodium berghei, sc, read-out: ED90
[42] = Plasmodium yoelii, sc, read-out: ED90
[43] = Plasmodium berghei, sc, read-out: ED50
[44] = Plasmodium berghei, po, read-out: ED50

Structure (SMILES)	IC50 (Plasmodium falciparum [2]) [µg/mL]	IC50 (Plasmodium falciparum [4]) [µg/mL]	Activity (Plasmodium berghei [5])	Activity (Plasmodium berghei [6])	Activity (Plasmodium berghei [7])	Activity (Plasmodium berghei [8])	Activity (Plasmodium berghei [9])	Activity (Plasmodium berghei [10])	ED90 (Plasmodium berghei [12]; [41]) [mg/kg]	ED50 (Plasmodium berghei [13]; [43]) [mg/kg]	ED50 (Plasmodium yoelii [15]) [mg/kg]	IC50 (Plasmodium falciparum [16]) [µg/mL]	ED90 (Plasmodium berghei [17]) [mg/kg]	ED50 (Plasmodium berghei [20]; [44]) [mg/kg]	also measured
C[C@@H]1CC[C@H]2[C@@H](CCCc3ccc(Cl)cc3)CO[C@@H]3OC4(C)CC[C@@H]1[C@]32OO4 (single isomer, unassigned)	0.0026 (≈ 0.00639 µM)	0.0019 (≈ 0.00467 µM)	5	5	5										Survival dose (Plasmodium berghei [1]): 5; ED90 (Plasmodium yoelii [3]): 1
COc1ccc(CCC[C@H]2CO[C@@H]3OC4(C)CC[C@H]5[C@H](C)CC[C@@H]2[C@@]35OO4)cc1 (single isomer, unassigned)			5	5	5	5	0	0							
OC(c1cc(C(F)(F)F)nc2c(C(F)(F)F)cccc12)C1CCCCN1 (stereo not drawn) [MEFLOQUINE]									2.3	1.1	2.3				ED50 (Plasmodium berghei [11]): 3.3 mg/kg; ED90 (Plasmodium yoelii [3]; [42]): 6 mg/kg; ED90 (Plasmodium berghei [14]): 5.1 mg/kg
C[C@@H]1CC[C@H]2[C@@H](C)C(=O)O[C@@H]3O[C@@]4(C)CC[C@@H]1[C@]32OO4 [ARTEMISININ]			0	3	5	0	0	0							
C[C@@H]1CC[C@H]2[C@@H](CCCc3cccc(Cl)c3)CO[C@@H]3OC4(C)CC[C@@H]1[C@]32OO4 (single isomer, unassigned)	0.0216 (≈ 0.0531 µM)	0.00755 (≈ 0.0186 µM)							0.9	0.5	0.6	0.0101 (≈ 0.0247 µM)	8.3	2	ED90 (Plasmodium yoelii [18]): 1 mg/kg; IC50 (Plasmodium falciparum [19]): 0.0183 µg/mL (≈ 0.0449 µM)
C[C@@H]1CC[C@H]2[C@@H](CCCc3ccccc3)CO[C@@H]3OC4(C)CC[C@@H]1[C@]32OO4 (single isomer, unassigned)		0.0009 (≈ 0.00242 µM)	5	5	5	4	0	0							ED90 (Plasmodium berghei [21]): 3.4; ED90 (Plasmodium yoelii [22]): 0.9; ED90 (Plasmodium berghei [13]): 1
C[C@@H]1CC[C@H]2[C@@H](CCCc3cc(F)cc(F)c3)CO[C@@H]3OC4(C)CC[C@@H]1[C@]32OO4 (single isomer, unassigned)	0.0065 (≈ 0.0159 µM)	0.00082 (≈ 0.00201 µM)							2	1.3		0.0032 (≈ 0.00783 µM)	5.7		ED50 (Plasmodium yoelii [23]): 2.3 mg/kg; ED50 (Plasmodium yoelii [24]): 2.2 mg/kg; ED90 (Plasmodium yoelii [25]): 7.5 mg/kg; ED90 (Plasmodium yoelii [26]): 6.5 mg/kg
CCN(CC)CCCC(C)Nc1ccnc2cc(Cl)ccc12 (stereo not drawn) [CHLOROQUINE]									3	1.5	1.6				ED90 (Plasmodium yoelii [3]; [42]): 28 mg/kg; ED90 (Plasmodium berghei [27]): 1.8 mg/kg; ED90 (Plasmodium berghei [28]): 3.4 mg/kg
C[C@H]1[C@H](OC(=O)CCC(=O)[O-])O[C@@H]2O[C@@]3(C)CC[C@H]4[C@H](C)CC[C@@H]1[C@@]24OO3.[Na+] [SODIUM ARESUNATE]														2.4	ED90 (Plasmodium berghei [29]): > 10 mg/kg; ED50 (Plasmodium berghei [30]): > 10 mg/kg; ED90 (Plasmodium berghei [31]): > 10 mg/kg; ED50 (Plasmodium berghei [20]): 1.6 mg/kg; ED50 (Plasmodium berghei [13]): 0.8 mg/kg and 1.8 mg/kg; ED90 (Plasmodium berghei [32]): > 10 mg/kg
C[C@@H]1CC[C@H]2[C@@H](CCCc3cc(C(F)(F)F)cc(C(F)(F)F)c3)CO[C@@H]3OC4(C)CC[C@@H]1[C@]32OO4 (single isomer, unassigned)	0.00711 (≈ 0.014 µM)	0.00078 (≈ 0.00153 µM)							1.7	0.9		0.00406 (≈ 0.00798 µM)	5	2.6	ED50 (Plasmodium yoelii [33]): 1.5 mg/kg; ED90 (Plasmodium yoelii [34]): 3.6 mg/kg; ED50 (Plasmodium yoelii [35]): 4.2 mg/kg; ED90 (Plasmodium yoelii [36]): 12 mg/kg
C[C@@H]1CC[C@H]2[C@@H](CCCc3ccc(Cl)c(Cl)c3)CO[C@@H]3OC4(C)CC[C@@H]1[C@]32OO4 (single isomer, unassigned)			5	5	5	5	0	0							
C[C@@H]1CC[C@H]2[C@@H](CCCc3ccc(F)cc3)CO[C@@H]3OC4(C)CC[C@@H]1[C@]32OO4 (single isomer, unassigned)			5	5	5	5	1	0							
C[C@@H]1CC[C@H]2[C@@H](CCCc3ccc(C(F)(F)F)cc3)CO[C@@H]3OC4(C)CC[C@@H]1[C@]32OO4 (single isomer, unassigned)	0.058 (≈ 0.132 µM)	0.0281 (≈ 0.0639 µM)								0.44	0.67	0.0395 (≈ 0.0898 µM)			ED90 (Plasmodium yoelii [18]): 1.25 mg/kg; ED90 (Plasmodium berghei [12]): 0.8 mg/kg and 2.1 mg/kg; IC50 (Plasmodium falciparum [19]): 0.102 µg/mL (≈ 0.23 µM)
C[C@@H]1CC[C@H]2[C@@H](CCCc3cccc(C(F)(F)F)c3)CO[C@@H]3OC4(C)CC[C@@H]1[C@]32OO4 (single isomer, unassigned)	0.0303 (≈ 0.0688 µM)	0.00848 (≈ 0.0193 µM)							0.75	0.4	0.6	0.012 (≈ 0.0272 µM)	4.4	1.25	ED90 (Plasmodium yoelii [18]): 1 mg/kg; IC50 (Plasmodium falciparum [19]): 0.0356 µg/mL (≈ 0.0808 µM)
C=C[C@H]1CN2CC[C@H]1C[C@H]2[C@H](O)c1ccnc2ccc(OC)cc12 [QUININE]	0.15 (≈ 0.462 µM)	0.16 (≈ 0.492 µM)							1050	83			118	71	IC50 (Plasmodium falciparum [19]): 0.00908 µg/mL (≈ 0.028 µM)
C[C@@H]1CC[C@H]2[C@@H](CCCc3cccc(F)c3)CO[C@@H]3OC4(C)CC[C@@H]1[C@]32OO4 (single isomer, unassigned)	0.0268 (≈ 0.0687 µM)	0.00828 (≈ 0.0212 µM)							0.85	0.46	0.58	0.0116 (≈ 0.0296 µM)	3.4	0.9	ED90 (Plasmodium yoelii [18]): 1 mg/kg; IC50 (Plasmodium falciparum [19]): 0.0418 µg/mL (≈ 0.107 µM)
CCCC[C@H]1CO[C@@H]2O[C@]3(C)CC[C@H]4[C@H](C)CC[C@@H]1[C@@]24OO3				5	5	2	0	5							
C[C@@H]1CC[C@H]2[C@@H](CCCC(F)(F)F)CO[C@@H]3OC4(C)CC[C@@H]1[C@]32OO4 (single isomer, unassigned)	0.00887 (≈ 0.0243 µM)	0.0125 (≈ 0.0342 µM)													Activity (Plasmodium yoelii [37]): 0.3%; Activity (Plasmodium berghei [38]): 6.5%; NA (Plasmodium yoelii [39]): inactive; ED50 (Plasmodium berghei [40]): > 10 mg/kg; ED90 (Plasmodium berghei [40]): > 10 mg/kg
